High-throughput results: PubChem, several laboratories
Rows were chosen to be rich in hits. Some 1.5% of all compounds tested hit in one or more screens of this group.
Hsp70 activator: Hsp70 transcriptional activators, primary screen, cell-based, HeLa, Hsp70 promoter luciferase, luminescence, 10 µM | HeLa Hsp70 promoter luciferase reporter; scaled: vehicle 0, proteasome-inhibitor control 100% | activation, % at 10 µM | 200,000 tested, 0.04% active | AID 1203, 2008;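 active means activation above the mean across all tested compounds plus 3 SD, cutoff set per campaign, cut at about 5.5% in these data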;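 further: 100% = MG132 at 30 µM as the positive control and 0% = DMSO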
m-calpain inh: inhibitors of pig calpain II, primary screen, biochemical, fluorogenic peptide substrate, 1536-well; 220,000 tested, 0.37% active; purified calpain II, 30 min; inhibition, % at 16 µM; AID 1236, 2008;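 active means inhibition above about 50%, limit read from the data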
Pf gamet viab: late stage P. falciparum gametocyte viability inhibitors, primary screen, ATP luminescence, HTS; P. falciparum stage V gametocytes, 24 h; inhibition, % at 10.9 µM; AID 743093, 2013; 150,000 tested, 0.065% active;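 active means inhibition above the mean plus 3 SD of compounds within the control limits, set per campaign, cut at about 38% in these data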;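 further: 0% = DMSO wells and 100% = medium only without gametocytes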
Wee1 stabilizer: Wee1 degradation inhibitors, primary screen, cell-based, HeLa, Wee1K328M-luciferase, luminescence; Wee1-like protein kinase (Homo sapiens), P30291; HeLa Luc-Wee1K328M stability; 100% = proteasome inhibitor MG132 effect; AID 1321, 2008; reporter increase, % at 5 µM; 220,000 tested, 1.2% active;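 active means activation above the mean of all tested compounds plus 3 SD, set per screening run, cut at about 8.8% in these data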;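 further: cells exposed to compound for 20 h before luminescence read; 0% = DMSO alone and 100% = MG132 at 30 µM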
MDM2 E3 inh: MDM2-luciferase reporter signal enhancers, primary screen, MDM2 E3 ligase inhibitor project, cell-based, luminescence, 1536-well; E3 ubiquitin-protein ligase Mdm2 (Homo sapiens), Q00987; cell-based MDM2 ubiquitination luciferase reporter, 2 h; 0 = plate control, 100 = twice control, blank-subtracted; signal enhancement, % at 5 µM; 210,000 tested, 0.11% active; AID 1230, 2008;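 active means signal enhancement of 30% or more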;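 further: luminescence tracks abundance of the self-degrading MDM2-luciferase fusion protein; higher signal means inhibition of MDM2 E3 ligase activity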
Target sequence (Q00987 whole entry, looked up, the tested form may be a part): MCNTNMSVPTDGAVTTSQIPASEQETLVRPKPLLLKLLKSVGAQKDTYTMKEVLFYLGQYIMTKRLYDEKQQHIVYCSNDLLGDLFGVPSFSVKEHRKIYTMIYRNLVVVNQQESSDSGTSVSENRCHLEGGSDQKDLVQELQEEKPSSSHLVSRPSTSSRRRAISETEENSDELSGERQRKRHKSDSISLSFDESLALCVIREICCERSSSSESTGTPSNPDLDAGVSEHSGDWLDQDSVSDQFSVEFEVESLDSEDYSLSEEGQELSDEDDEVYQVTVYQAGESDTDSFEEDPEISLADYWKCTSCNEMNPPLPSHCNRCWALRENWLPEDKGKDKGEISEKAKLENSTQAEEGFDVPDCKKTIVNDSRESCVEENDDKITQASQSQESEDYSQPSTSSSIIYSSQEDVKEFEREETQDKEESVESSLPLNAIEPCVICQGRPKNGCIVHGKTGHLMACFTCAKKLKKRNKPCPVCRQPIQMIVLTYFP
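Assay system: mammalian cells stably expressing self-ubiquitinating, self-degrading MDM2 E3–luciferase fusion. Quantity: 2000 cells in each well. Medium: DMEM culture medium. Compound dosing: single-point 5 µM. Timing: cell settling 4 h, compound treatment 2 h, both 37 °C. Technique: luciferase luminescence. Read-out basis: percent signal gain over controls, blank-subtracted. Benchmarks: plate controls and plate blanks.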
* marks the source's active call; other numbers are inactive results; i = inactive; . = not tested or not shown.

SMILES	Hsp70 activator	m-calpain inh	Pf gamet viab	Wee1 stabilizer	MDM2 E3 inh
CCc1ccccc1N1C(=O)[C@@H]2Cc3ccccc3CN2C1=O	.	-6	16	1	-10
O=C(NCC1CCCO1)c1ccc2c(c1)C(=O)N(C1CCCCC1)C2=O (stereo not given)	0	-10	.	-1	6
CCOC(=O)N1CCC(NCCNC(=O)c2cccc(F)c2)CC1	.	.	6	.	.
COCCCNc1nc2c(c(=O)n(Cc3ccc(Cl)cc3)c(=O)n2C)n1C	.	.	2	.	.
CCC(=O)O[C@]1(C(=O)CCl)[C@@H](C)C[C@H]2[C@@H]3CCC4=CC(=O)C=C[C@]4(C)[C@@]3(F)[C@@H](O)C[C@@]21C	0	3	.	9.3*	.
COc1ccccc1N1CCN(C(=O)/C=C/c2ccco2)CC1	0	3	-20	-2	-5
CCc1ccc2oc(=O)cc(CN3CCN(c4ccc(F)cc4)CC3)c2c1	-1	27	.	11*	-6
O=C(N1CCCC1)C12CC3CC(CC(C3)C1)C2	0	-8	.	-1	.
COCCCNC(=O)c1c(N)n(-c2ccc3c(c2)OCO3)c2nc3ccccc3nc12	0	.	.	-1	-11
COC(=O)c1cc(C(=O)Nc2ccc(Cl)cn2)cc([N+](=O)[O-])c1	0	7	-13	9.0*	-12
Cc1ccc2nc(/C(C#N)=C\c3ccc(N4CCOCC4)o3)[nH]c2c1	0	-6	0	9.4*	-24
O=C(NC(=S)Nc1ccccc1F)c1ccc(Br)o1	0	-9	2	11*	-4
Nc1c2c(nc3ccccc13)CSCC2	.	.	1	.	.
Cc1noc(C)c1COc1ccc(C(=O)NCc2ccccn2)cc1	0	11	.	1	68*
CN(C)c1ccc(C(=O)OCC(=O)c2cccs2)cc1	0	12	-9	9.0*	-24
COc1ncnc2c1ncn2CC1COC(C)(C)O1 (stereo not given)	.	.	4	.	.
COC(=O)c1ccc2nc(NC(=O)C3CCCCC3)sc2c1	0	-7	10	-1	-19
COc1ccc(OC)c(S(=O)(=O)N2CCC(C(=O)Nc3ccccc3)CC2)c1	0	8	-5	0	-19
COc1ccc(OC)c(NS(=O)(=O)c2ccc(Br)s2)c1	0	6	.	9.0*	-8
CCOc1ccc(-n2c(=O)c3c4c(sc3n(CC(=O)NCCCOC)c2=O)CCCCC4)cc1	0	-24	4	-2	-7
O=C(N/N=C/c1ccccn1)c1ccco1	0	-43	.	-1	-20
Cc1ccc(C(=O)Nc2ccon2)cc1S(=O)(=O)N1CCCCCC1	0	30	.	1	-1
O=C1OCc2cc(NC(=O)C3CCCCC3)ccc21	1	52*	.	1	-25
COc1cc(/C=C2/C(=N)N3OC(C)=CC3=NC2=O)ccc1OC(=O)c1ccco1	0	-22	13	-1	32*
CCc1nnc(NC(=O)CN2CCN(Cc3ccc(C)cc3)CC2)s1	.	.	13	.	.
SMILES	Hsp70 activator	m-calpain inh	Pf gamet viab	Wee1 stabilizer	MDM2 E3 inh
FC(F)(F)c1cc(N2CCN(Cc3ccccc3)CC2)c2ccccc2n1	.	-10	-3	10*	-4
CC(C)(C)c1ccc(NC(=O)COC(=O)CCN2C(=O)c3cccc([N+](=O)[O-])c3C2=O)cc1	0	-11	7	17*	-9
CC(C)c1ccccc1NC(=O)C1C2C=CC(C2)C1C(=O)O (stereo not given)	.	.	15	.	.
O=C1NC(=Nc2ccc(Cl)cc2)SC1Cc1cc(Cl)ccc1Cl (stereo not given)	0	31	4	9.0*	-12
Cc1cccc(NC(=O)CCNS(=O)(=O)c2cccc3nonc23)c1	0	38	-5	-2	-25
COc1ccccc1NC(=O)/C=C\C(=O)O	0	77*	6	4	-11
O=C(COC(=O)c1cc(Cl)ccc1[N+](=O)[O-])NCc1ccc(Cl)cc1Cl	0	57*	13	0	-10
COc1cc2c3c(c1OC)C1(C=CC(=NO)C=C1)CC3N(C(C)=O)CC2 (stereo not given)	0	-22	13	10*	-14
COc1ccc(-c2nc(C)c(C(C)=O)n2O)cc1	0	-14	.	1	30*
COc1ccc([C@H]2CC(=O)C=C(c3ccc(Cl)c(F)c3)C2)cc1	.	.	5	.	.
CC(C)Cn1c(N)c(C(=O)COC(=O)c2ccc3c(c2)OCCO3)c(=O)n(C)c1=O	0	-23	-52	3	-7
O=C(COS(=O)c1ccccc1)Nc1cc(Cl)ccc1N1CCOCC1 (stereo not given)	0	-19	12	9.0*	-8
Cc1nc2nc(N)nc(OCc3ccccc3)c2nc1C	.	.	15	.	.
O=c1cc(N2CCCCC2)c(-c2ccccc2)nn1Cc1ccc(Cl)cc1Cl	0	54*	-13	0	-18
CCOc1cc(NC(=S)NCCCN2CCOCC2)c(OCC)cc1NC(=O)c1cccs1	0	10	.	9.5*	-22
CCSc1nccc(-c2nn(-c3ccc(C)cc3)ccc2=O)n1	1	-176	.	0	-9
Nc1ncc([N+](=O)[O-])cc1S(=O)(=O)c1ccccc1	.	.	22	.	.
CCCCNc1n[n+](C)c(-c2cccc(C)c2)s1	.	-5	.	.	35*
CSc1nc(C)c(C(=O)C[n+]2ccccc2)cc1C#N	.	18	7	9.8*	-6
CCOC(=O)Cc1c(C)nc2c(-c3ccc(Cl)cc3)c[nH]n2c1=O	1	i	.	9.8*	.
Cc1ccc(N2Cc3ccccc3C2=S)cc1	0	13	5	10*	-3
COc1cc(OC)c(/C=N/N2CCN(c3ccccc3OC)CC2)c(OC)c1	.	.	-8	.	.
COc1ccc(C2(NC(C)=O)CCN(Cc3cccnc3)CC2)cc1	.	.	8	.	.
Cc1ccc(NC(=O)c2ccccc2)s1	0	-18	.	9.7*	-32
Cn1cc(Br)c(C(=O)Nc2sc3c(c2C#N)CCC3)n1	.	-23	-4	10*	-19
CC(=O)c1ccc(N2CCN(C(=O)/C=C/c3ccc(S(=O)(=O)NCc4ccco4)cc3)CC2)cc1	0	20	-7	10*	-5
